{"source": "ChEMBL document CHEMBL3526032", "about": "“Ablation of both organic cation transporter (OCT)1 and OCT2 alters metformin pharmacokinetics but has no effect on tissue drug exposure and pharmacodynamics” (Drug Metab Dispos, 2012)", "key": {"OCT2 over OCT1": {"system": "OCT2 over OCT1", "assay": "Selectivity for OCT2 (unknown origin) over OCT1 (unknown origin)", "format": "ADME", "conditions": "human"}, "Mus musculus [1]": {"system": "Mus musculus", "assay": "Antidiabetic activity in po dosed wild type FVB mouse assessed as reduction in blood glucose level by oral glucose tolerance test relative to control", "format": "functional", "summary_of_the_method": "(§1)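 Male FVB mice, wild type or Oct1/2-knockout, fasted 16 h. Day 1: oral vehicle (1% hydroxyethyl cellulose/0.25% polysorbate-80/0.05% antifoam) given at -30 min. Day 8: oral metformin 10-300 mg/kg instead. At 0 min, oral glucose 2.5 g/kg.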"}, "Mus musculus [2]": {"system": "Mus musculus", "assay": "Antidiabetic activity in Oct1/Oct2-knockout FVB mouse assessed as reduction in blood glucose level at 300 mg/kg, po by oral glucose tolerance test relative to control", "format": "functional, organism-based", "parameters": "dose 300 mg/kg", "summary_of_the_method": "as §1"}, "Mus musculus [3]": {"system": "Mus musculus", "assay": "Antidiabetic activity in Oct1/Oct2-knockout FVB mouse assessed as reduction in blood glucose level at 10 mg/kg, po by oral glucose tolerance test", "format": "functional, organism-based", "parameters": "dose 10 mg/kg", "summary_of_the_method": "as §1"}, "Mus musculus [4]": {"system": "Mus musculus", "assay": "Antidiabetic activity in Oct1/Oct2-knockout FVB mouse assessed as plasma insulin level at 300 mg/kg, po by oral glucose tolerance test", "format": "functional, organism-based", "parameters": "dose 300 mg/kg", "summary_of_the_method": "(§2)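 Plasma insulin measured by immunoassay at 0, 30, 60, 90 and 120 min during an oral glucose tolerance test (2.5 g/kg) in 16-h fasted male FVB wild-type or Oct1/2-knockout mice. Oral vehicle or metformin (10-300 mg/kg) given 30 min before glucose.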"}, "Mus musculus [5]": {"system": "Mus musculus", "assay": "Antidiabetic activity in wild type FVB mouse assessed as reduction in blood glucose level at 10 mg/kg, po by oral glucose tolerance test", "format": "functional, organism-based", "parameters": "dose 10 mg/kg", "summary_of_the_method": "as §1"}, "Mus musculus [6]": {"system": "Mus musculus", "assay": "Antidiabetic activity in Oct1/Oct2-knockout FVB mouse assessed as blood glucose AUC level at 300 mg/kg, po by oral glucose tolerance test relative to control", "format": "functional", "summary_of_the_method": "as §1"}, "Mus musculus [7]": {"system": "Mus musculus", "assay": "Antidiabetic activity in po dosed Oct1/Oct2-knockout FVB mouse assessed as reduction in blood glucose level by oral glucose tolerance test relative to control", "format": "functional", "summary_of_the_method": "as §1"}, "Mus musculus [8]": {"system": "Mus musculus", "assay": "Antidiabetic activity in wild type FVB mouse assessed as reduction in blood glucose level at 300 mg/kg, po by oral glucose tolerance test relative to control", "format": "functional, organism-based", "parameters": "dose 300 mg/kg", "summary_of_the_method": "as §1"}, "Mus musculus [9]": {"system": "Mus musculus", "assay": "Antidiabetic activity in wild type FVB mouse assessed as half-maximal efficacious AUC at 300 mg/kg, po by oral glucose tolerance test relative to control", "format": "functional, organism-based", "parameters": "dose 300 mg/kg"}, "Mus musculus [10]": {"system": "Mus musculus", "assay": "Antidiabetic activity in wild type FVB mouse assessed as plasma insulin level at 300 mg/kg, po by oral glucose tolerance test", "format": "functional, organism-based", "parameters": "dose 300 mg/kg", "summary_of_the_method": "as §2"}, "Mus musculus [11]": {"system": "Mus musculus", "assay": "Antidiabetic activity in wild type FVB mouse assessed as blood glucose AUC level at 300 mg/kg, po by oral glucose tolerance test relative to control", "format": "functional", "summary_of_the_method": "as §1"}, "Mus musculus [12]": {"system": "Mus musculus", "assay": "Antidiabetic activity in Oct1/Oct2-knockout FVB mouse assessed as half-maximal efficacious AUC at 300 mg/kg, po by oral glucose tolerance test relative to control", "format": "functional, organism-based", "parameters": "dose 300 mg/kg"}, "in vivo [13]": {"assay": "in vivo", "conditions": "FVB, mouse, iv, 10 mg/kg"}, "in vivo [14]": {"assay": "in vivo", "conditions": "FVB, mouse, plasma, iv, 10 mg/kg"}, "[15]": {"assay": "Drug recovery in Oct1/Oct2-knockout FVB mouse urine assessed as corrected compound recovery by measuring nominal to observerd glomerular filtration rate ratio at 10 mg/kg, iv"}, "[16]": {"assay": "Volume of distribution at steady state in wild type FVB mouse at 10 mg/kg, iv", "conditions": "in vivo"}, "[17]": {"assay": "Volume of distribution at steady state in Oct1/Oct2-knockout FVB mouse at 10 mg/kg, iv", "conditions": "in vivo"}, "[18]": {"assay": "Clearance in wild type FVB mouse at 10 mg/kg, iv", "conditions": "in vivo"}, "[19]": {"assay": "Drug excretion in Oct1/Oct2-knockout FVB mouse urine at 10 mg/kg, iv after 2 hrs"}, "in vivo [20]": {"assay": "in vivo", "conditions": "FVB, mouse, iv, 10 mg/kg", "remark": "listed apart in the source"}, "[21]": {"assay": "Initial plasma concentration in Oct1/Oct2-knockout FVB mouse at 10 mg/kg, iv"}, "in vivo [22]": {"assay": "in vivo", "conditions": "FVB, mouse, plasma, iv, 10 mg/kg", "remark": "listed apart in the source"}, "in vivo [23]": {"assay": "in vivo", "conditions": "FVB, mouse, plasma, iv, 10 mg/kg", "remark": "listed apart in the source"}, "in vivo [24]": {"assay": "in vivo", "conditions": "FVB, mouse, plasma, iv, 10 mg/kg", "remark": "listed apart in the source"}, "[25]": {"assay": "Clearance in Oct1/Oct2-knockout FVB mouse at 10 mg/kg, iv", "conditions": "in vivo"}, "[26]": {"assay": "Drug recovery in wild type FVB mouse urine assessed as corrected compound recovery by measuring nominal to observerd glomerular filtration rate ratio at 10 mg/kg, iv"}, "[27]": {"assay": "Initial plasma concentration in wild type FVB mouse at 10 mg/kg, iv"}, "[28]": {"assay": "Drug excretion in wild type FVB mouse urine at 10 mg/kg, iv after 2 hrs"}}, "note": "Active and inactive are the calls of the source. The rule behind the calls is not given here.", "data": [{"smiles": "NC12CC3CC(CC(C3)C1)C2", "note": "[AMANTADINE]", "values": [{"measurement": "selectivity ratio", "setting": "OCT2 over OCT1", "result": 20}]}, {"smiles": "CC(N)Cc1ccccc1", "note": "(stereo not given) [AMPHETAMINE]", "values": [{"measurement": "selectivity ratio", "setting": "OCT2 over OCT1", "result": 20}]}, {"smiles": "CN(C)C(=N)NC(=N)N.Cl", "note": "[METFORMIN HYDROCHLORIDE]", "values": [{"measurement": "ED50", "setting": "Mus musculus [1]", "result": 110, "unit": "mg/kg"}, {"measurement": "Activity", "setting": "Mus musculus [2]", "result": "Active"}, {"measurement": "Activity", "setting": "Mus musculus [3]", "result": "inactive"}, {"measurement": "Activity", "setting": "Mus musculus [4]", "result": "Active"}, {"measurement": "Activity", "setting": "Mus musculus [5]", "result": "inactive"}, {"measurement": "Activity", "setting": "Mus musculus [6]", "result": 42, "unit": "%"}, {"measurement": "ED50", "setting": "Mus musculus [7]", "result": 151, "unit": "mg/kg"}, {"measurement": "Activity", "setting": "Mus musculus [8]", "result": "Active"}, {"measurement": "AUC", "setting": "Mus musculus [9]", "result": 26000, "unit": "ng·h/mL"}, {"measurement": "Activity", "setting": "Mus musculus [10]", "result": "Active"}, {"measurement": "Activity", "setting": "Mus musculus [11]", "result": 39, "unit": "%"}, {"measurement": "AUC", "setting": "Mus musculus [12]", "result": 70000, "unit": "ng·h/mL"}]}, {"smiles": "CC[N+](CC)(CC)CC", "note": "[TETRYLAMMONIUM]", "values": [{"measurement": "half-life", "setting": "in vivo [13]", "result": 12, "unit": "min"}, {"measurement": "AUC(0-inf)", "setting": "in vivo [14]", "result": 9840, "unit": "ng·h/mL"}, {"measurement": "dose excreted", "setting": "[15]", "result": 62, "unit": "%"}, {"measurement": "Vd", "setting": "[16]", "result": 1.52, "unit": "L/kg"}, {"measurement": "Vd", "setting": "[17]", "result": 0.318, "unit": "L/kg"}, {"measurement": "clearance", "setting": "[18]", "result": 58.7, "unit": "mL/min/kg"}, {"measurement": "dose excreted at 2 h", "setting": "[19]", "result": 30, "unit": "%"}, {"measurement": "half-life", "setting": "in vivo [20]", "result": 18.6, "unit": "min"}, {"measurement": "C0", "setting": "[21]", "result": 67400, "unit": "ng/mL"}, {"measurement": "AUC(0-inf)", "setting": "in vivo [22]", "result": 2840, "unit": "ng·h/mL"}, {"measurement": "AUC(0-t)", "setting": "in vivo [23]", "result": 9100, "unit": "ng·h/mL"}, {"measurement": "AUC(0-t)", "setting": "in vivo [24]", "result": 2410, "unit": "ng·h/mL"}, {"measurement": "clearance", "setting": "[25]", "result": 16.9, "unit": "mL/min/kg"}, {"measurement": "dose excreted", "setting": "[26]", "result": 95, "unit": "%"}, {"measurement": "C0", "setting": "[27]", "result": 22700, "unit": "ng/mL"}, {"measurement": "dose excreted at 2 h", "setting": "[28]", "result": 35, "unit": "%"}]}]}
